High-throughput results from PubChem.
This is a sample that favours compounds with a hit; in the whole collection about 1.9% have one here.
M4 ag – CHRM4 agonism in calcium assay | P08173 | CHO-K1 hM4/Gqi5, Fluo-8 calcium fluorescence; vehicle 0%, full acetylcholine response 100% | activation, % at 3 µM | 360,000 compounds, 0.14% hits | AID 624127;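 active = activation above the run mean over all test wells plus 3 SD, cut at about 32% in these data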;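 note: peak over basal fluorescence ratio per well then scaled between controls; 0% = DMSO wells and 100% = acetylcholine at EC100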
M5 PAM – CHRM5 positive allosteric modulation; P08912; CHO-K1 hM5, Fluo-8 calcium, ACh EC20 PAM; 0% = ACh EC20, 100% = ACh EC100; activation, % at 3 µM; 360,000 compounds, 0.3% hits;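 active = activation above the run cutoff, the mean activation of all test compounds plus 3 SD, cut at about 18% in these data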
Target sequence (P08912 whole entry, looked up): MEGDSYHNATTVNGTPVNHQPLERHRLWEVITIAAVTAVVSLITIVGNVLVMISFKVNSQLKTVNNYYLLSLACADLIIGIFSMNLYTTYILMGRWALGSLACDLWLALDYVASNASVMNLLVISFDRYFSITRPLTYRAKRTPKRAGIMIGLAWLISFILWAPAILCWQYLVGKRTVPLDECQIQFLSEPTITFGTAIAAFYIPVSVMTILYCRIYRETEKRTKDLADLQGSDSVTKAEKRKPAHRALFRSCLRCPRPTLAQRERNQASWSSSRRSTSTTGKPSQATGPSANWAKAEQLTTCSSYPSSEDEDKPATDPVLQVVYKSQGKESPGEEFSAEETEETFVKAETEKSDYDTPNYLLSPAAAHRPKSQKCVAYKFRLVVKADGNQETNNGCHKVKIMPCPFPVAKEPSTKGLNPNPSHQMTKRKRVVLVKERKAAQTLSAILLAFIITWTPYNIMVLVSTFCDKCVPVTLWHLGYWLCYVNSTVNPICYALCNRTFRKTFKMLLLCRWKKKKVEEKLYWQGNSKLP
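Test system: CHO-K1 hM5 cells / Doses: single-point, 3 µM nominal / Times: Post-acetylcholine fluorescence recording 140 s / Technique: Fluo-8 calcium fluorescence / Measure: Max/basal fluorescence ratio as % of EC20–EC100 ACh window / Benchmarks: low control EC20 acetylcholine (0%), high control EC100 acetylcholine (100%) / Replicates: one well per compound, no replicates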
M4 PAM – positive allosteric modulators of human muscarinic M4 receptor | P08173 | CHO-K1 hM4/Gqi5, Fluo-8 calcium fluorescence, ACh EC20; 0% = ACh EC20, 100% = maximal ACh | activation, % at 3 µM | 360,000 compounds, 0.4% hits;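 active = activation above its plate's cutoff, the mean activation of sample wells plus 3 SD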
CHRM5 agonist – agonists of human muscarinic M5 receptor (CHRM5); P08912; CHO-K1 hM5 cells, Fluo-8 calcium fluorescence; 0% DMSO wells, 100% maximal acetylcholine response; activation, % at 3 µM; 360,000 compounds, 0.19% hits;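 active = activation above the run's mean over test compounds plus 3 SD, cut at about 23% in these data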;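 note: signal is peak over basal fluorescence ratio across the kinetic read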
M5 antag – blocks acetylcholine activation of human M5 receptor; CHO-hM5 cells, Fluo-8 calcium fluorescence, ACh EC80; inhibition, % at 3 µM; P08912; 360,000 compounds, 0.59% hits;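 active = inhibition above a per-plate cutoff, the mean of that plate's test compounds plus 3 SD, cut at about 27% in these data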;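 note: 0% = acetylcholine EC80 with DMSO and 100% = DMSO without agonist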
M4 antag – CHRM4 antagonism in calcium assay; P08173; CHO-hM4 cells, ACh EC80, Fluo-8 calcium fluorescence; inhibition, % at 3 µM; 360,000 compounds, 0.73% hits; AID 624125;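 active = inhibition above its plate's cutoff, the mean inhibition of sample wells plus 3 SD, cut at about 27% in these data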;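 note: 0% = acetylcholine EC80 with DMSO and 100% = DMSO without agonist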
The depositor's hits bear a star.

`CCN(CC)c1ccc2nc3ccccc3[n+](CC)c2c1` gave M4 ag -0.3, M5 PAM 6.0, M4 PAM -14.0, CHRM5 agonist -21.7, M5 antag -5.3 and M4 antag 27.4*.
For O=C(O)CN1C(=O)CSc2ccccc21 the results were M4 ag 0.6, M5 PAM 1.2, M4 PAM 7.0, CHRM5 agonist -0.8, M5 antag 6.5 and M4 antag -1.7.
Screening COc1cc(NC(=O)Nc2cccn3nc(COCCO)nc23)cc(OC)c1OC returned M4 ag 1.4, M5 PAM 1.5, M4 PAM 7.6, CHRM5 agonist 0.2, M5 antag -9.0 and M4 antag -12.0.
`O=C(NCCN1CCOCC1)c1ccc2c(c1)N(Cc1ccccc1)C(=O)CS2` gave M4 ag 0.4, M5 PAM -2.1, M4 PAM -28.6, CHRM5 agonist -11.9, M5 antag 4.5 and M4 antag 37.2*.
Cc1cc2c3c([nH]c2cc1S(=O)(=O)NCc1ccc(CN2CCCCCC2)o1)CCCC3=O was read as M4 ag 0.3, M5 PAM -2.8, M4 PAM -27.3, CHRM5 agonist -10.8, M5 antag 0.9 and M4 antag 68.2*.
Screening COc1ccc(CN2CCN(Cc3csc(C(C)=O)c3)CC2CCO)c(C)c1C (stereo unspecified) returned M4 ag 2.0, M5 PAM -4.2, M4 PAM -8.6, CHRM5 agonist -1.9, M5 antag -1.8 and M4 antag 0.8.
`Cc1nc(N)sc1-c1csc(Nc2ccccn2)n1` gave M4 ag 0.4, M5 PAM 2.4, M4 PAM 1.0, CHRM5 agonist -0.4, M5 antag 0.5 and M4 antag 28.0*.
CN(C(=O)CSc1nncc2ccccc12)c1ccccc1 was read as M4 ag 0.6, M5 PAM -1.1, M4 PAM -2.7, CHRM5 agonist 0.4, M5 antag 5.5 and M4 antag 2.7.
For CON(C)C(=O)CC(CN(Cc1ccccc1)C(=O)OC(C)(C)C)c1ccc(Cl)cc1 (stereo unspecified) the results were M4 ag 1.1, M5 PAM -3.6, M4 PAM -4.2, CHRM5 agonist -3.9, M5 antag -7.7 and M4 antag -5.8.
COc1ccc(NC(=O)N(C)[C@H]2C[C@H]3c4[nH]c5ccc(-c6cccc(C)c6)cc5c4CCN3C[C@H]2[C@H](C)O)cc1 was read as M4 ag 3.3, M5 PAM 4.0, M4 PAM 3.9, CHRM5 agonist 0.6, M5 antag -10.3 and M4 antag -3.9.
Screening Brc1ccc(C2=CC(c3cccs3)n3ncnc3N2)cc1 (stereo unspecified) returned M4 ag 36.5*, M5 PAM -20.9, M4 PAM -29.1, CHRM5 agonist 26.5*, M5 antag 13.5 and M4 antag 4.1.
Cn1c(CC(=O)Nc2ccccc2)nnc1SCC(=O)NC1CCCC1 was read as M4 ag -0.6, M5 PAM -5.4, M4 PAM -0.7, CHRM5 agonist -3.6, M5 antag 13.6 and M4 antag -1.4.
Cc1ccc(C(=O)CCC(=O)Nc2ncccc2C)cc1 was read as M4 ag 1.9, M5 PAM 19.2*, M4 PAM 19.7, CHRM5 agonist 8.1, M5 antag -0.2 and M4 antag -2.1.
For CC1(C)CC(=O)C2=C(C1)NC(=O)CC2c1cc2c(cc1Br)OCO2 (stereo unspecified) the results were M4 ag 2.9, M5 PAM -1.9, M4 PAM 24.0*, CHRM5 agonist -3.1, M5 antag 2.8 and M4 antag -0.6.
`N#CNC(=Nc1ccccc1)SCc1ccc(C(=O)O)cc1` gave M4 ag 1.0, M5 PAM 1.0, M4 PAM 4.0, CHRM5 agonist -0.1, M5 antag -9.5 and M4 antag 1.3.
For CC(C)c1ccc(-c2nnc(SCC(=O)NC3CC3)n2C)cc1 the results were M4 ag 0.5, M5 PAM 30.4*, M4 PAM -3.7, CHRM5 agonist 2.5, M5 antag 13.8 and M4 antag 9.8.
`O=C(COC(=O)CCNS(=O)(=O)c1ccccc1)NC1CC1` gave M4 ag 1.9, M5 PAM 3.4, M4 PAM 9.9, CHRM5 agonist -0.4, M5 antag 4.4 and M4 antag 4.6.
`O=C(COC(=O)C1CCC(=O)N1)Nc1ccccc1Br` (stereo unspecified) gave M4 ag 0.2, M5 PAM 21.4*, M4 PAM -2.6, CHRM5 agonist 0.3, M5 antag 1.7 and M4 antag -14.5.
For CC1Cc2cc(S(=O)(=O)N3CCC(C(=O)N4CCN(c5ccccc5F)CC4)CC3)ccc2N1C(=O)C1CC1 (stereo unspecified) the results were M4 ag 14.9, M5 PAM -10.6, M4 PAM -11.4, CHRM5 agonist 1.8, M5 antag 29.8* and M4 antag 37.2*.
CCN(CC)c1ccc(/C=C2/C(=O)c3ccc(C(=O)O)cc3C2=O)cc1 was read as M4 ag 19.6, M5 PAM -17.2, M4 PAM -12.0, CHRM5 agonist 32.6*, M5 antag 17.9 and M4 antag 33.1*.
For C=CCCC1(C)C(=O)N(c2ccccc2)c2ccccc21 (stereo unspecified) the results were M4 ag -0.6, M5 PAM 24.7*, M4 PAM -3.9, CHRM5 agonist -1.6, M5 antag 21.3 and M4 antag -4.3.
`CCCC1(c2ccccc2)NC(=O)N(CC(=O)NCc2ccc(OC)cc2)C1=O` (stereo unspecified) gave M4 ag 2.5, M5 PAM -1.2, M4 PAM 21.0*, CHRM5 agonist -3.8, M5 antag 1.7 and M4 antag 1.8.
For Cc1cc(Br)ccc1NC(=O)CN(C)C(=O)CSCc1ccccc1 the results were M4 ag 2.4, M5 PAM -6.0, M4 PAM -4.0, CHRM5 agonist -0.5, M5 antag 9.1 and M4 antag 0.9.
COC(=O)c1cc(NC(=O)Nc2ccccc2)ccc1Cl was read as M4 ag 24.9, M5 PAM -18.5, M4 PAM -21.1, CHRM5 agonist 8.4, M5 antag 31.3* and M4 antag -2.0.
`COc1ccccc1C(=O)Oc1ccc(C(C)(C)C)cc1` gave M4 ag 0.0, M5 PAM 26.0*, M4 PAM -2.5, CHRM5 agonist -10.3, M5 antag 16.6 and M4 antag -19.3.
